ChEMBL document CHEMBL1177665, “Discovery of potent and orally active tricyclic-based FBPase inhibitors” (Bioorg Med Chem, 2010)
The source made the active and inactive calls. The calls are words filed in the database; no cut-off is given here.

Tests used:
[1] = target: T1, Fructose-1,6-bisphosphatase 1 (Homo sapiens, UniProt P09467); experiment: Inhibition of human FBase
T1 sequence (P09467 whole entry): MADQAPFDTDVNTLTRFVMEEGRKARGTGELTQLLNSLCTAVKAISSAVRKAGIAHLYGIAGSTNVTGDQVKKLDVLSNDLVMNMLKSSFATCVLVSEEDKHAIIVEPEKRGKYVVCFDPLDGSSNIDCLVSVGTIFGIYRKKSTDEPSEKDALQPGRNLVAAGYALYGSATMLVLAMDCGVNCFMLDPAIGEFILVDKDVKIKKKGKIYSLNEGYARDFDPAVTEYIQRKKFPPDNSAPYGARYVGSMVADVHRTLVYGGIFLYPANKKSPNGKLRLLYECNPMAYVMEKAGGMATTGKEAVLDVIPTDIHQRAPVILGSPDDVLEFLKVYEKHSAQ

[2] = Inhibition of monkey FBase; design: species or system Macaca mulatta
[3] = Antidiabetic activity in monkey hepatocytes assessed as inhibition of glucose production after 4 hrs; type: functional, cell-based; conditions: Macaca mulatta, Hepatocyte
Outline: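 Monkey hepatocytes in phosphate buffered saline with 25 mM sodium bicarbonate, 25 mM HEPES, 1% BSA; compound preincubation only 2 min, then washed out and cells incubated 4 h with 10 mM lactate plus 1 mM pyruvate. Medium glucose measured by Glucose CII-test; IC50 reported as mean SD (n = 7).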

Cynomolgus monkey = experiment: Antidiabetic activity in cynomolgus monkey assessed as decrease in blood glucose level at 20 mg/kg, po after 4 hrs; type: functional, organism-based; design: dose 20 mg/kg; conditions: Macaca fascicularis
Outline: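 Overnight-fasted cynomolgus monkeys (n = 7, 5–8 years old) dosed orally at 20 mg/kg in vehicle (50% PEG 400, 0.5% MC, 0.5% Tween 80) or vehicle alone; crossover in same animals with at least 2-week washout. Blood drawn predose and 1–12 h post-dose; plasma glucose read on i-STAT 300F analyser; mean S.E.M., paired t-test versus vehicle.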

Row | Structure (SMILES) | IC50 [1] [nM] | IC50 [2] [nM] | IC50 [3] [nM] | Activity (Cynomolgus monkey)
1 | CCOC(=O)[C@H](C)NP(=O)(COc1ccc(CC)c2c1-c1ncsc1C2)N[C@@H](C)C(=O)OCC | 11 | 23 | 23000 | –
2 | CCOC(=O)[C@H](C)NP(=O)(COc1ccc(C)c2c1-c1ncsc1C2)N[C@@H](C)C(=O)OCC | 8 | 24 | 7400 | –
3 | Cc1cc(OCP(=O)(N[C@@H](C)C(=O)OC(C)C)N[C@@H](C)C(=O)OC(C)C)c2c(c1C)Cc1scnc1-2 | 10 | 34 | 9000 | –
4 | CCOC(=O)CNP(=O)(COc1cc(C)c(C)c2c1-c1ncsc1C2)NCC(=O)OCC | 10 | 34 | 9400 | –
5 | CCOC(=O)[C@H](C)NP(=O)(N[C@@H](C)C(=O)OCC)c1ccc(-c2nc(N)sc2CC(C)C)o1 | 10 | 30 | 10000 | –
6 | CCOC(=O)[C@H](C)NP(=O)(COc1ccc(C(=O)NCC(C)(C)C)c2c1-c1ncsc1C2)N[C@@H](C)C(=O)OCC | 11 | 31 | > 100000 | –
7 | CCOC(=O)[C@H](C)NP(=O)(COc1cc(C)c(C)c2c1-c1ncsc1C2)N[C@@H](C)C(=O)OCC | 10 | 34 | 6800 | Active
8 | CCOC(=O)[C@H](C)NP(=O)(COc1ccc(C(=O)NC)c2c1-c1ncsc1C2)N[C@@H](C)C(=O)OCC | 2 | 19 | > 100000 | –
9 | CCOC(=O)[C@H](C)NP(=O)(COc1ccc(C(N)=O)c2c1-c1ncsc1C2)N[C@@H](C)C(=O)OCC | 1 | 22 | 94000 | –
